Bioassay records (PubChem BioAssay)
Hits are enriched below; roughly 3.3% of the tested compounds scored in any of these assays.
DENV2 CPE: inhibitors of DENV2 cytopathic effect, primary screen, cell-based, plate reader, single concentration. DENV2-infected cells, cytopathic effect rescue. CPE inhibition, % at 9.99 µM. actives 1.7% (n = 350,000). AID 651640, 2012; in the data active = CPE inhibition above about 20%, passing the limit was not always enough; inconclusive = no clear call, values can overlap the other calls; tested in BHK-21 cells;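 also: 0% = median of neutral control wells and 100% = median of positive control wells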
Statin myotox sup: suppressors of statin myotoxicity in C2C12 myotubes, primary screen, cell-based, single point, plate reader. rescue of ATP level, % at 7.49 µM. C2C12 myotubes + simvastatin, ATP luminescence, 48 h; scaled: DMSO 0, geranylgeraniol control 100. actives 0.78% (n = 330,000);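 active = mean ATP rescue above about 67%, or every replicate alone reaching that limit, limit read from the data, passing the limit was not always enough; inconclusive = no clear call, values can overlap the other calls; inactive = mean under the limit and some replicate under it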;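 also: myotubes were challenged with 10 µM simvastatin during compound exposure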
E-sel inducer: E-selectin induction in HUVECs, primary screen, imaging, HUVEC, immunofluorescence imaging, single point. actives 0.37% (n = 260,000). activation, % at 7.58 µM. normalized: neutral wells 0, TNF-alpha wells 100;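 active = mean E-selectin-positive cell signal at least 10% of the positive control, reached in at least 60% of replicates, without over 20% cell loss; inconclusive = no rule given, readout overlaps actives, possibly toxicity-flagged; inactive = the rest, including those meeting only one limit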
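Test system: HUVEC; input: 3,000 HUVEC/well; measured by: immunofluorescence imaging; read-out: % PE-positive cells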
PglD inh: C. jejuni PglD acetyltransferase inhibitors, primary screen, biochemical, DTNB colorimetric, single point. UDP-N-acetylbacillosamine N-acetyltransferase PglD (Campylobacter jejuni). purified PglD enzyme, DTNB colorimetric CoA detection. inhibition, % at 12.5 µM. actives 0.098% (n = 360,000). AID 602405, 2012; in the data active = inhibition above about 16%, passing the limit was not always enough; inconclusive = no clear call, values can overlap the other calls
FGF22 binding: binders of human FGF22 protein, primary screen, FGF22 synaptogenesis inhibitor project, biophysical, thermal shift, single point | Fibroblast growth factor 22 (Homo sapiens), Q9HCT0 | recombinant FGF22 thermal shift, SYPRO orange fluorescence; percent of sucrose octasulfate shift, DMSO zero | activity (Tm shift, normalised), % at 9.99 µM | actives 1.5% (n = 340,000);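 active = mean Tm shift, scaled 0 neutral to 100 positive control, at about 1.3% or above, every replicate too, limit read from the data; inconclusive = no clear call, values can overlap the other calls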
Target sequence (Q9HCT0 whole entry, looked up): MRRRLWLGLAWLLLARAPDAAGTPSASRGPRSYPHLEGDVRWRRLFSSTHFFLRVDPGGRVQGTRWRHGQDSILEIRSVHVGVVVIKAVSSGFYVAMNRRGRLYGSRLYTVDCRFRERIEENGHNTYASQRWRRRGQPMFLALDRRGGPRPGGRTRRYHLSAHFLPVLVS
XiGFP reactiv: activators of inactive X chromosome reactivation, primary screen, imaging, XiGFP fibroblasts, GFP high-content imaging, set 2. activation, % at 7.58 µM. actives 0.055% (n = 360,000). XiGFP mouse fibroblasts, % GFP-positive cells imaging, 3 d; cells co-treated with 5-aza-dC sensitizer; scaled so ellipticine positive control = 100%. AID 743238, 2013;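 active = mean normalized replicate activation at least 10% and every replicate at or above 10%; inconclusive = only one of the two criteria met; inactive = mean below 10% and not all replicates reach 10%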;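 also: 0% = median of on-plate neutral control wells and 100% = ellipticine 6 µM median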
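Assay system: SV40-immortalized XiGFP fibroblast cells, line 68-5-11; buffer or medium: DMEM plus 5-aza-dC sensitizer; compound: one concentration, pinned; timing: compounds 3 days, fix/stain 15 min at room temperature; benchmarks: positive control ellipticine, 6 µM final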
Numbers without * were called inactive; ? = inconclusive; . = not tested or not shown; ! = repeats disagree.

SMILES | DENV2 CPE | Statin myotox sup | E-sel inducer | PglD inh | FGF22 binding | XiGFP reactiv
COc1ccc(S(=O)(=O)Nc2ccc3c(c2)C(=O)N([C@@H](C)CO)C[C@@H](C)[C@@H](CN(C)S(=O)(=O)c2cccs2)OCCCC[C@H](C)O3)cc1 | 0 | 91* | . | -2 | 0 | 0
CC(=O)N1CC2(C1)[C@@H](c1ccc(-c3ccc(C#N)cc3)cc1)[C@H](CO)N2C(=O)C1CC1 | 6 | . | 0 | . | 0 | 0
C[C@H]1CN([C@@H](C)CO)C(=O)c2cccc(NC(=O)Nc3ccc(F)cc3)c2O[C@@H]1CN(C)C(=O)NC1CCCCC1 | 14 | 4 | 69* | -1 | -1 | 1
C[C@H](CO)N1C[C@H](C)[C@H](CN(C)S(=O)(=O)c2cccs2)OCCCC[C@H](C)Oc2ccc(NC(=O)Cc3ccccc3)cc2C1=O | -6 | . | 0 | -1 | 0 | 0
CNC[C@H]1OCCCC[C@H](C)Oc2ccc(NC(=O)NC3CCCCC3)cc2C(=O)N([C@@H](C)CO)C[C@@H]1C | -14 | 24 | 0 | 30 | 0 | 1
CCCCCc1ccc(-c2cn(CCc3c[nH]c4ccccc34)nn2)cc1 | . | 33 | . | -5 | 0 | 0
N#CCCn1nc(-c2ccc(Br)cc2)cc1Nc1ccccc1NC(=O)C(F)(F)F | 2 | . | 1 | . | 2.5* | 0
N#CC1(NC(=O)CN2C(=O)c3ccccc3C2=O)CCCCC1 | 9 | 7 | 50* | -2 | 0 | 0
O=C(COc1cccc(Cl)c1)N/N=C\c1cc2ccccc2nc1Cl | . | . | . | 5 | . | 0
COc1ccc(NC(=O)Nc2ccc3c(c2)C(=O)N([C@@H](C)CO)C[C@@H](C)[C@@H](CN(C)Cc2ccc(C(F)(F)F)cc2)O3)cc1 | 11 | -39 | -1 | -1 | 0 | -1
C[C@H](CO)N1C[C@H](C)[C@@H](CN(C)S(=O)(=O)c2ccc(F)cc2)OCCCC[C@H](C)Oc2ccc(NS(C)(=O)=O)cc2C1=O | 27* | -26 | 0 | 3 | 0 | -1
CC(C)COc1cc(=O)[nH]c(SCC(C)C)n1 | . | 148* | . | -1 | . | .
O=C(O)c1c(-c2ccc(Cl)cc2)cn2ccccc12 | 0 | 9 | . | . | 43* | 0
CCCN(C)C1CN(Cc2cn(Cc3ccc(OC)cc3)nn2)S(=O)(=O)C1 (stereo not given) | -2 | . | 5 | . | 0 | 0
O=C(Nc1cccc(C(=O)O)c1)/C(=C\c1ccccc1)NC(=O)c1ccco1 | 27* | 5 | . | -3 | 0 | 1
O=C(N/N=C/c1ccc(F)cc1)c1ccc(-n2cnnn2)cc1 | 5 | -3 | 0 | 1 | 0 | 0
COc1ccc2c3c([nH]c2c1)[C@@H](CO)N(C)CC31CN(C(=O)NC(C)C)C1 | -11 | . | 0 | . | 0 | 0
C[C@H](NC(=O)C1CCN(S(=O)(=O)c2ccccc2)CC1)C(=O)NC1CC1 | 0 | -2 | 0 | -2 | 43* | 0
COc1ccc(CC(=O)N/N=C(\C)c2cccnc2)cc1OC | -7 | 5 | -1 | 3 | 0 | 0
C[C@@H]1CCCCO[C@@H](CN(C)S(=O)(=O)c2ccc(Cl)cc2)[C@H](C)CN([C@@H](C)CO)C(=O)c2cc(NC(=O)Nc3ccc(C(F)(F)F)cc3)ccc2O1 | 35* | . | 0 | 0 | 0 | 0
CC(C)(C)Nc1nc2cc([N+](=O)[O-])ccc2o1 | 4 | -8 | 4 | . | 0 | 0
C[C@H](CO)N1C[C@H](C)[C@H](CN(C)C(=O)CC2CC2)Oc2cc(-c3ccncc3)ccc2S1(=O)=O | -6 | 15 | 0 | -2 | 0 | 1
COCCn1c(SCC(=O)c2ccccc2)nc2c(c1=O)SCC2 | -2 | 1 | -2 | 2 | 43* | 0
O=C(N[C@H]1CC[C@H](CCNS(=O)(=O)c2ccc(F)cc2)O[C@@H]1CO)c1cnccn1 | -6 | -7 | 0 | 2 | -1 | -1
O=C(C[C@@H]1CC[C@@H](NC(=O)Nc2ccccc2F)[C@H](CO)O1)NCc1ccc(-c2ccccc2)cc1 | 7 | . | 2 | . | 1 | 0
SMILES | DENV2 CPE | Statin myotox sup | E-sel inducer | PglD inh | FGF22 binding | XiGFP reactiv
C[C@@H]1CN([C@@H](C)CO)C(=O)Cc2cc(NS(=O)(=O)c3ccc(Cl)cc3)ccc2O[C@@H]1CN(C)C(=O)NC1CCCCC1 | -5 | 2 | -2 | 1 | 0 | -1
COc1ccc(S(=O)(=O)Nc2ccc3c(c2)C(=O)N([C@H](C)CO)C[C@@H](C)[C@H](CN(C)C(=O)Nc2ccc(C(F)(F)F)cc2)OCCCC[C@@H](C)O3)cc1 | 18 | . | 0 | -5 | 1.2* | 0
O=C(Nc1ccc(C(=O)N2CCN(c3ccncc3)CC2)cc1)c1ccc(Br)o1 | 23* | . | 0 | . | 0 | 0
C=CCC1c2cccc(C(=O)O)c2C(=O)N1c1cccc(C)c1 (stereo not given) | 4 | 13 | . | 4 | 0 | .
O=C(Cn1cc(C(F)(F)F)ccc1=O)Nc1ccc2c(c1)OCO2 | -4 | 3 | 0 | -1 | 43* | 0
COCC(=O)N1CC2(CCN(Cc3ccccc3)CC2)c2c([nH]c3cc(OC)ccc23)[C@H]1CO | -7 | . | 1 | . | 0 | 0
COC(=O)[C@]1(Cc2ccccc2)N[C@H](CN(C)C(=O)c2ccc(C)cc2)[C@@H]2C(=O)N(Cc3ccccc3)C(=O)[C@@H]21 | ? | -1 | 0 | 0 | 0 | 0
C[C@@H]1CN([C@H](C)CO)C(=O)c2cc(NS(C)(=O)=O)ccc2O[C@@H](C)CCCCO[C@H]1CN(C)Cc1ccc(C(F)(F)F)cc1 | 10 | . | 0 | 0 | 0 | 0
CO[C@H](CN(C)S(=O)(=O)c1ccc(Cl)cc1)[C@@H](C)CN([C@@H](C)CO)S(=O)(=O)c1cccc(Cl)c1 | -3 | 12 | 0 | 0 | 0 | 0
COc1cc(/C=C/C(=O)O)cc(S(=O)(=O)NCCCC(=O)O)c1OC | 11 | 7 | 0 | . | 43* | 0
C[C@@H]1CN([C@H](C)CO)C(=O)c2cc(C3=CCCC3)cnc2O[C@@H]1CN(C)Cc1cccnc1 | 2 | 8 | 0 | -3 | 0 | 0
CCn1c(C)[n+](Cc2ccccc2)c2ccc(C(=O)OC)cc21 | 14 | . | . | . | 43* | 0
C=CCOc1c(Br)cc(CNn2nnnc2N)cc1OC | . | 111* | . | -9 | . | .
C[C@@H]1CN([C@@H](C)CO)C(=O)Cc2cc(NC(=O)c3ccncc3)ccc2O[C@@H]1CN(C)Cc1ccc(C(F)(F)F)cc1 | 31* | 1 | 0 | -2 | 0 | -1
C=CCN1C(=O)c2ccccc2Sc2ccc(C(=O)NCC(OC)OC)cc21 | 29* | 0 | 1 | -3 | 0 | 0
